Activity data for one compound are collected here from ChEMBL document CHEMBL3352730, “Synthesis and effects on cell viability of flavonols and 3-methyl ether derivatives on human leukemia cells” (Eur J Med Chem, 2014).

Calls of active or inactive are those of the source. No cut-off for these calls is given here.

Experiment [1] deals with U-937. The experiment in a line: Induction of apoptosis in human U937 cells assessed as pro-caspase-9 cleavage by Western blotting method. It is filed as functional, cell-based. An outline of the steps:
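U937 cells exposed to increasing concentrations of the flavonol and harvested at 24 h. Lysates were immunoblotted with antibodies that detect both the pro-caspases and their cleaved forms.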
In general terms: In western blotting, separated proteins are transferred to a membrane and probed.

Experiment [2] deals with HL-60. The experiment in a line: Induction of apoptosis in human HL60 cells assessed as pro-caspase-4 processing by Western blotting method. It is filed as functional, cell-based.
For experiment [3], the system named is HL-60. The experiment can be described thus: Increase in DR4 expression in human HL60 cells at 10 30 uM after 24 hrs by immunoblotting method. Type of experiment: functional, cell-based. An outline of the steps: (§1)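 HL-60 and U937 cells were treated with increasing concentrations for 24 h. Lysates were immunoblotted for TRAIL, DR4 and DR5.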
Experiment [4] deals with HL-60. The experiment can be described thus: Induction of cell cycle arrest in human HL60 cells assessed as accumulation at G1 phase at 3 uM after 12 hrs by propidium iodide staining based flow cytometry (reference value: 57.2 +/- 0.9%). Type of experiment: functional. (In general: In flow cytometry, cells or beads pass a laser one at a time.)
In experiment [5] the test system is HL-60. The experiment in a line: Increase in TRAIL expression in human HL60 cells at 10 30 uM after 24 hrs by immunoblotting method. Type of experiment: functional, cell-based. The method, boiled down: as §1
Experiment [6] deals with U-937. The experiment in a line: Induction of cell cycle arrest in human U937 cells assessed as accumulation at G2/M phase at 10 uM after 48 hrs by propidium iodide staining based flow cytometry (reference value: 19.1 +/- 1.1%). Type of experiment: functional.
The test system of experiment [7] is HL-60. The experiment can be described thus: Induction of apoptosis in human HL60 cells assessed as pro-caspase-6 cleavage by Western blotting method. Type of experiment: functional, cell-based. The method, boiled down:
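Cells were exposed to a range of compound concentrations and harvested at 24 h. Lysates were immunoblotted for caspase proforms and cleaved forms, and for Bcl-2 family proteins.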

Experiment [8] deals with HL-60. The experiment can be described thus: Induction of apoptosis in human HL60 cells assessed as nuclear chromatin condensation at 30 uM after 24 hrs by Hoechst 33258 staining based fluorescence microscopy. Type of experiment: functional, cell-based. An outline of the steps: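 HL-60 cells were treated at 30 µM for 24 h, stained with Hoechst 33258, and scored for chromatin condensation by fluorescence microscopy.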

With `O=c1c(O)c(-c2ccc(Br)cc2)oc2ccccc12`, the outcome in the experiment with U-937 [1], in the experiment with HL-60 [2], in the experiment on HL-60 [3], in the experiment with HL-60 [5], in the experiment on HL-60 [7] and in the experiment with HL-60 [8] was Active. The Activity with HL-60 [4] is listed as 56.7%; in the experiment on U-937 [6], 7%.
